Measurements collected from several papers.
Compare with care: the assays were run in different laboratories. pIC50: −log10 of the molar value.
Acetylcholinesterase: Acetylcholinesterase (Bos taurus, UniProt P23795)
LDHA: L-lactate dehydrogenase A chain (LDHA, Homo sapiens, UniProt P00338)
Integrin alpha-V/beta-3: Integrin alpha-V/beta-3 (Homo sapiens, UniProt P05106+P06756)
MAOA: Amine oxidase [flavin-containing] A (MAOA, Homo sapiens, UniProt P21397)
PTPN1: Tyrosine-protein phosphatase non-receptor type 1 (PTPN1, Homo sapiens, UniProt P18031)

| SMILES | target | read-out | action | technique | pH | pIC50 |
| --- | --- | --- | --- | --- | --- | --- |
| CNC(=O)Oc1ccccc1OC(C)C | Acetylcholinesterase | enzyme activity | inhibitor | Ellman |  | 5.74 |
| CC(=O)OC[C@H]1O[C@@H](O[C@H]2[C@H](Oc3cc(O)c4c(=O)cc(-c5ccc(O)c(O)c5)oc4c3)O[C@H](CO)[C@@H](O)[C@@H]2O)[C@H](O)[C@@H](O)[C@@H]1O | LDHA | enzyme activity | inhibitor |  | pH 7.4 | 3.35 |
| Cc1ccc2nc(N3C(=O)C(O)=C(C(=O)OC(C)(C)C)C3c3ccc(-c4ccc(Cl)cc4)o3)sc2c1 (centres unmarked) | UDP-N-acetylglucosamine 1-carboxyvinyltransferase (murA, Escherichia coli K-12, UniProt P0A749) | enzyme activity | inhibitor |  |  | 5.35 |
| CC[n+]1c(-c2ccccc2)c2cc(N)ccc2c2ccc(N)cc21 | Acetylcholinesterase | enzyme activity | inhibitor | Ellman |  | 4.49 |
| CN(C)CCCN1c2ccccc2Sc2ccccc21 | Histamine H2 receptor (HRH2, Homo sapiens, UniProt P25021) | ligand displacement |  | radioligand |  | 6.96 |
| CC[C@H](C)[C@@H]([C@@H](CC(=O)N1CCC[C@H]1[C@H](OC)[C@@H](C)C(=O)N[C@@H](Cc1ccccc1)C(=O)O)OC)N(C)C(=O)[C@@H](NC(=O)[C@H](C(C)C)N(C)C(=O)OCc1ccc(NC(=O)[C@H](C)NC(=O)[C@@H](NC(=O)CCc2cn(CCOCCOCCOCCOCC(=O)NCc3ccc(CN4C(=O)[C@H]5CC(=O)N[C@H](C(=O)O)CC(=O)NCC(=O)N[C@@H](CCCNC(=N)N)C(=O)NC[C@H]4C(=O)N5)cc3)nn2)C(C)C)cc1)C(C)C | Integrin alpha-V/beta-3 | ligand displacement |  |  |  | 7.36 |
| COc1ccc(/C=C/C(=O)N2CCN(Cc3ccccc3)CC2)cc1OC | MAOA | enzyme activity | inhibitor | fluorescence |  | 4.20 |
| CCOP(=O)(OCC)Oc1ccc2c(C)c(Cl)c(=O)oc2c1 | Acetylcholinesterase | enzyme activity | inhibitor | Ellman |  | 5.98 |
| CCCCc1ccc(NS(=O)(=O)c2ccc3c4c(cccc24)C(=O)N3)cc1 | PTPN1 | enzyme activity | inhibitor |  |  | 4.23 |
| Nc1ncnc2c1ncn2[C@@H]1O[C@H](COP(=O)(O)OP(=O)(O)OP(=O)(O)O)[C@@H](O)[C@H]1O | Nucleotide-binding oligomerization domain-containing protein 1 (NOD1, Homo sapiens, UniProt Q9Y239) | ligand displacement |  | FP |  | ~7.82 |
| NC(Cc1ccc(C(F)(F)[P-](F)(F)(F)(F)F)cc1)C(=O)O (centres unmarked) | PTPN1 | enzyme activity | inhibitor |  |  | 3.91 |
| O=c1c2ccccc2[se]n1-c1ccccc1 | Glutathione reductase, mitochondrial (GSR, Homo sapiens, UniProt P00390) | enzyme activity | inhibitor | absorbance |  | 4.67 |
| CCCc1c(C2CCCCN2CCN2CCOCC2)[nH]c2cc(OC(F)(F)F)ccc12 (centres unmarked) | Plasma membrane ATPase 1 (PMA1, Saccharomyces cerevisiae, UniProt P05030) | ATPase activity | inhibitor |  |  | 4.57 |
| O=C(Nc1ccc([N+](=O)[O-])cc1[N+](=O)[O-])c1ccc2c(c1)OCO2 | MAOA | enzyme activity | inhibitor |  |  | 6.54 |
| COc1cc(Nc2ncc(F)c(Nc3ccc4c(n3)NC(=O)C(C)(C)O4)n2)cc(OC)c1OC | Fatty-acid amide hydrolase 1 (Faah, Rattus norvegicus, UniProt P97612) | enzyme activity | inhibitor |  |  | 5.80 |
| CC[C@H](C)[C@@H]([C@@H](CC(=O)N1CCC[C@H]1[C@H](OC)[C@@H](C)C(=O)N[C@H](C)[C@@H](O)c1ccccc1)OC)N(C)C(=O)[C@@H](NC(=O)[C@H](C(C)C)N(C)C(=O)OCc1ccc(NC(=O)[C@H](C)NC(=O)[C@@H](NC(=O)CCc2cn(CCOCCOCCOCCOCC(=O)NCc3ccc(CN4C(=O)[C@H]5CC(=O)N[C@H](C(=O)O)CC(=O)NCC(=O)N[C@@H](CCCNC(=N)N)C(=O)NC[C@H]4C(=O)N5)cc3)nn2)C(C)C)cc1)C(C)C | Integrin alpha-V/beta-3 | ligand displacement |  |  |  | 7.44 |
| CNC(=O)C(Cc1ccc(C(F)(F)[P-](F)(F)(F)(F)F)cc1)NC(C)=O (centres unmarked) | PTPN1 | enzyme activity | inhibitor |  |  | 3.06 |
| O=c1cc(-c2ccc(O)c(O)c2)oc2cc(O[C@@H]3O[C@H](CO)[C@@H](O)[C@H](O)[C@H]3O[C@@H]3O[C@H](CO)[C@@H](O)[C@H](O)[C@H]3O)cc(O)c12 | LDHA | enzyme activity | inhibitor |  | pH 7.4 | 3.79 |
| C#CCNc1nc(NCCCCC2CCN(Cc3ccccc3)CC2)c(C#N)cc1C#N | MAOA | enzyme activity | inhibitor | fluorescence |  | 4.27 |
| NC(=O)c1cccc(-c2cc(OC(=O)NC3CCCCC3)ccc2O)c1 | Monoglyceride lipase (Rattus norvegicus, UniProt Q8R431) | enzyme activity | inhibitor |  |  | < 4.00 |
